Data reported in ChEMBL document CHEMBL1128739, “Structure-activity relationships in the 8-amino-6,7,8,9-tetrahydro-3H-benz[e]indole ring system. 2. Effects of 8-amino nitrogen substitution on serotonin receptor binding and pharmacology” (J Med Chem, 1995).
Activity calls are given as the source filed them. No cut-off for these calls is given here.

Experiments:
D(3) dopamine receptor = D(3) dopamine receptor (Rattus norvegicus, UniProt P19020); test: In vitro binding affinity against cloned mammalian Dopamine receptor D3 expressed in CHO cells by, using [3H]-spiperone as radioligand; format: cell-based; conditions: read-out: Ki
Chain of D(3) dopamine receptor (P19020 whole entry): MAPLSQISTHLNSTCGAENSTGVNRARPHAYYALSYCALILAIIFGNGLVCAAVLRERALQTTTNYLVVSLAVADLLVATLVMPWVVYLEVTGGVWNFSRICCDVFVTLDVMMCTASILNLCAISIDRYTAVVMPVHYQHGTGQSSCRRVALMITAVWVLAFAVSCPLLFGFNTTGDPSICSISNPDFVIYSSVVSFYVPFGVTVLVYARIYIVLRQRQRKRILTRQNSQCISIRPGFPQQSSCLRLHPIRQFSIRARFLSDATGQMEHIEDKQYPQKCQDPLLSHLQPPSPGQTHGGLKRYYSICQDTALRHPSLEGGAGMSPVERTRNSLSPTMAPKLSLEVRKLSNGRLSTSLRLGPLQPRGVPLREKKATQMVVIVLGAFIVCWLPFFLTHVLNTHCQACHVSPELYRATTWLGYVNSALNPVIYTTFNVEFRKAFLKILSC

[1] = target: 5-hydroxytryptamine receptor 1B (Homo sapiens, UniProt P28222); test: In vitro binding affinity against cloned mammalian 5-hydroxytryptamine 1D receptor beta expressed in CHO cells, by using [3H]5-HT as radioligand; format: cell-based
Chain of 5-hydroxytryptamine receptor 1B (P28222 whole entry): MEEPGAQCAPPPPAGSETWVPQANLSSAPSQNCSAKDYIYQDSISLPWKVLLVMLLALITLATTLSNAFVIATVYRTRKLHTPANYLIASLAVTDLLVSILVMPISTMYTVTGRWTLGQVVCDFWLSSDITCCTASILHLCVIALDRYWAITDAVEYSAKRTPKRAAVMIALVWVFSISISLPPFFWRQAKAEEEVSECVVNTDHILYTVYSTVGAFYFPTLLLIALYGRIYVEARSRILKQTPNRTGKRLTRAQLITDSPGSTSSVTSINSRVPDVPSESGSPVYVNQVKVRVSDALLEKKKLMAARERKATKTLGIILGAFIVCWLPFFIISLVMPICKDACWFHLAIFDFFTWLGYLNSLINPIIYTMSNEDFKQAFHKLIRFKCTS
Summary of the method: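 Membranes from CHO cells stably expressing the cloned receptor, made by mechanical disruption in ice-cold Tris/EDTA/EGTA pH 7.4 and differential centrifugation. [3H]serotonin at 1.7 nM in 50 mM Tris, 5 mM MgCl2, 0.1% ascorbic acid, pH 7.4. 11 drug concentrations in duplicate, 1 h at room temperature protected from light, then filtration. Excess serotonin defines nonspecific binding. One-site IC50 fit, Ki by Cheng-Prusoff.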

[2] = target: 5-hydroxytryptamine receptor 1D (Homo sapiens, UniProt P28221); test: In vitro binding affinity against cloned mammalian 5-hydroxytryptamine 1D receptor alpha expressed in CHO cells, by using [3H]5-HT as radioligand; format: cell-based
Chain of 5-hydroxytryptamine receptor 1D (P28221 whole entry): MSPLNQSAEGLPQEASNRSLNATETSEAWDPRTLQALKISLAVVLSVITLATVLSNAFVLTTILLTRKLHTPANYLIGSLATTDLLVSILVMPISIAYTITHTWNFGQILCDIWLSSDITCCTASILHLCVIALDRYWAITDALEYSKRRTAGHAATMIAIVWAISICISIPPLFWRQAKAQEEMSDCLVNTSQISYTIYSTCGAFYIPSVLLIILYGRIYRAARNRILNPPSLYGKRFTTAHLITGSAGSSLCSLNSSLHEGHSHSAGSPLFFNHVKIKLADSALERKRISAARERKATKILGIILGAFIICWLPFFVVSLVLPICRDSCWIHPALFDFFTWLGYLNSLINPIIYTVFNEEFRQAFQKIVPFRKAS
Summary of the method: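 Competition binding on CHO-cell membranes (20-60 μg protein) in 50 mM Tris, 5 mM MgCl2, 0.1% ascorbic acid, pH 7.4. Nonspecific binding defined with excess serotonin. 11 drug concentrations, each in duplicate. Incubated 1 h at room temperature, protected from light, then filtered and scintillation counted. IC50 taken from a one-site fit; Ki by Cheng-Prusoff.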

D(2) dopamine receptor [3] = target: T1, D(2) dopamine receptor (Rattus norvegicus, UniProt P61169); test: In vitro binding affinity against cloned mammalian Dopamine receptor D2 expressed in CHO cells using [3H]U-86170 as radioligand; format: cell-based; conditions: read-out: Ki
T1 sequence (P61169 whole entry): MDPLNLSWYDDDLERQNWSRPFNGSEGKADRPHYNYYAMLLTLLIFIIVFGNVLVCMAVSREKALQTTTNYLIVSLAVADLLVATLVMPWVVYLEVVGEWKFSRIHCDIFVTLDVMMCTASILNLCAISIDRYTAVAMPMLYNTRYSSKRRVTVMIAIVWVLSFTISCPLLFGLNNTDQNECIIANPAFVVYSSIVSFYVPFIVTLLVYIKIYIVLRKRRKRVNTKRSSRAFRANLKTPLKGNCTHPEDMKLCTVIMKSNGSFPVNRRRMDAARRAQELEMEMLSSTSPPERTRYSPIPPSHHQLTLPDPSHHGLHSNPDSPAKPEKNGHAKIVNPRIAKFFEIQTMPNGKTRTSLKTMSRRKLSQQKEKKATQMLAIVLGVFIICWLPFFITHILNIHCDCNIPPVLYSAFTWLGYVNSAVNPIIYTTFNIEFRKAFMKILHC
Summary of the method: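 Membranes from CHO cells (20-60 μg protein) in 20 mM HEPES, 10 mM MgSO4, pH 7.4. Nonspecific binding defined with excess haloperidol. 11 concentrations, each in duplicate. Incubated 1 h at room temperature, then filtered and counted. IC50 from a one-site competition fit, converted to Ki by Cheng-Prusoff.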

D(2) dopamine receptor [4] = target: T1, D(2) dopamine receptor; test: Binding affinity rat Dopamine receptor D2 expressed in CHO-K1 cells by [3H]U-86170 displacement.; format: cell-based
Rattus norvegicus [5] = test: The compound was tested in vivo for biochemical effect against the changes in different brain area levels of DOPA in reserpinized rat corpus striatum at dose 3.1 uM/kg; Inactive; format: functional, organism-based
Summary of the method: (§1)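 Male Sprague-Dawley rats (200-300 g) pretreated with reserpine 5 mg/kg sc 18 h before. Injection volume 5 mL/kg, test solutions at neutral pH. DOPA and 5-HTP in limbic system, striatum and hemispheres measured by HPLC with electrochemical detection. Dose-response curves from four to six dose levels (n = 4) per brain area.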

Rattus norvegicus [6] = test: In vivo changes in different brain area levels of 5-HTP in reserpinized rat corpus striatum.; format: functional
Summary of the method: (§2)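 Male Sprague-Dawley rats (200-300 g) pretreated with reserpine 5 mg/kg sc 18 h before. Injection volume 5 mL/kg at neutral pH. Brain-region 5-HTP measured by HPLC with electrochemical detection. Dose-response curves used four to six doses, n = 4.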

Rattus norvegicus [7] = test: In vivo changes in different brain area levels of 5-HTP in reserpinized rat limbic system.; format: functional; summary of the method: as §2
Rattus norvegicus [8] = test: In vivo for biochemical effect against brain area levels of 5-HTP in reserpinized rat hemispheres (mainly cortex).; format: functional; summary of the method: as §1
Rattus norvegicus [9] = test: The compound was tested in vivo for biochemical effect against the changes in different brain area levels of DOPA in reserpinized rat limbic system at dose 3.1 uM/kg; Inactive; format: functional, organism-based; summary of the method: as §1
Rattus norvegicus [10] = test: The compound was tested in vivo for biochemical effect against the changes in different brain area levels of DOPA in reserpinized rat hemispheres (mainly cortex)at dose 3.1 uM/kg; Inactive; format: functional, organism-based; summary of the method: as §1
Rattus norvegicus [11] = test: The compound was tested in vivo for biochemical effect against the changes in different brain area levels of DOPA in reserpinized rat limbic system at dose 50 uM/kg; inactive; format: functional, organism-based
Rattus norvegicus [12] = test: The compound was tested in vivo for biochemical effect against the changes in different brain area levels of DOPA in reserpinized rat corpus striatum at dose 50 uM/kg; inactive; format: functional, organism-based
Rattus norvegicus [13] = test: The compound was tested in vivo for biochemical effect against the changes in different brain area levels of DOPA in reserpinized rat hemispheres (mainly cortex)at dose 3.1 uM/kg; inactive; format: functional, organism-based
Rattus norvegicus [14] = test: The compound was tested in vivo for biochemical effect against the changes in different brain area levels of 5-HTP in reserpinized rat hemispheres (mainly cortex)at dose 3.1 uM/kg; inactive; format: functional, organism-based
Rattus norvegicus [15] = test: The compound was tested in vivo for biochemical effect against the changes in different brain area levels of DOPA in reserpinized rat limbic system at dose 12.5 uM/kg; Partial effect; format: functional, organism-based; summary of the method: as §1
Rattus norvegicus [16] = test: The compound was tested in vivo for biochemical effect against the changes in different brain area levels of DOPA in reserpinized rat hemispheres (mainly cortex)at dose 12.5 uM/kg; Inactive; format: functional, organism-based
Rattus norvegicus [17] = test: The compound was tested in vivo for biochemical effect against the changes in different brain area levels of DOPA in reserpinized rat corpus striatum at dose 12.5 uM/kg; Inactive; format: functional, organism-based; summary of the method: as §1
Rattus norvegicus [18] = test: The compound was tested in vivo for biochemical effect against the changes in different brain area levels of DOPA in reserpinized rat corpus striatum at dose 3.1 umol/kg; Partial effect; format: functional, organism-based; summary of the method: as §1
Rattus norvegicus [19] = test: The compound was tested in vivo for biochemical effect against the changes in different brain area levels of DOPA in reserpinized rat hemispheres (mainly cortex)at dose 3.1 umol/kg; Inactive; format: functional, organism-based; summary of the method: as §1
Rattus norvegicus [20] = test: The compound was tested in vivo for biochemical effect against the changes in different brain area levels of DOPA in reserpinized rat limbic system at dose 3.1 umol/kg; Partial effect; format: functional, organism-based; summary of the method: as §1
Rattus norvegicus [21] = test: The compound was tested in vivo for biochemical effect against the changes in different brain area levels of 5-HTP in reserpinized rat hemispheres (mainly cortex)at dose 3.1 uM/kg; Inactive; format: functional, organism-based
Rattus norvegicus [22] = test: The compound was tested in vivo for biochemical effect against the changes in different brain area levels of 5-HTP in reserpinized rat corpus striatum at dose 3.1 uM/kg; Inactive; format: functional, organism-based
Rattus norvegicus [23] = test: The compound was tested in vivo for biochemical effect against the changes in different brain area levels of 5-HTP in reserpinized rat limbic system at dose 3.1 uM/kg; Inactive; format: functional, organism-based

| SMILES | Ki (D(3) dopamine receptor) [nM] | Ki [1] [nM] | Ki [2] [nM] | Ki (D(2) dopamine receptor [3]) [nM] | further results |
| --- | --- | --- | --- | --- | --- |
| CN(C)[C@@H]1CCc2ccc3[nH]ccc3c2C1 | 270 | 228 | – | – | – |
| CCCN(CC(C)C)[C@@H]1CCc2ccc3[nH]cc(C=O)c3c2C1 | 100 | – | 6.5 | 28 | – |
| CCCN(C)C1CCc2ccc3[nH]cc(C=O)c3c2C1 (stereo not given) | 258 | 109 | 16 | 151 | – |
| CCCN(CCCOc1cccc(Cl)c1)C1CCc2ccc3[nH]ccc3c2C1 (stereo not given) | 20 | 243 | 13 | – | Ki (D(2) dopamine receptor [4]): 15 nM |
| O=Cc1c[nH]c2ccc3c(c12)CC(N1CCCCCC1)CC3 (stereo not given) | – | – | – | > 1000 | – |
| CCCN(CC1CC1)C1CCc2ccc3[nH]cc(C=O)c3c2C1 (stereo not given) | 164 | 196 | 24 | – | ED50 (Rattus norvegicus [5]): inactive; ED50 (Rattus norvegicus [6]): 0.33 µmol/kg; ED50 (Rattus norvegicus [7]): 0.23 µmol/kg; ED50 (Rattus norvegicus [8]): 0.34 µmol/kg; ED50 (Rattus norvegicus [9]): inactive; ED50 (Rattus norvegicus [10]): inactive |
| c1ccc(CCCNCC2CCc3ccc4[nH]ccc4c3C2)cc1 (stereo not given) | 199 | 228 | 63 | – | ED50 (Rattus norvegicus [11]): inactive; ED50 (Rattus norvegicus [12]): inactive; ED50 (Rattus norvegicus [6]): 34 µmol/kg; ED50 (Rattus norvegicus [13]): inactive; ED50 (Rattus norvegicus [14]): inactive; Ki (D(2) dopamine receptor [4]): 32 nM |
| C=CCN(CCC)C1CCc2ccc3[nH]cc(C=O)c3c2C1 (stereo not given) | 130 | 49 | – | 59 | ED50 (Rattus norvegicus [6]): 0.16 µmol/kg; ED50 (Rattus norvegicus [15]): Weak activity; ED50 (Rattus norvegicus [7]): 0.19 µmol/kg; ED50 (Rattus norvegicus [8]): 0.19 µmol/kg; ED50 (Rattus norvegicus [16]): inactive; ED50 (Rattus norvegicus [17]): inactive |
| CCCN(CCC)[C@@H]1CCc2ccc3[nH]cc(C=O)c3c2C1 | – | – | – | – | ED50 (Rattus norvegicus [18]): Weak activity; ED50 (Rattus norvegicus [19]): inactive; ED50 (Rattus norvegicus [20]): Weak activity |
| CCCN(CCCc1ccccc1OC)C1CCc2ccc3[nH]cc(C=O)c3c2C1 (stereo not given) | 84 | 11 | 3.4 | 14 | – |
| CCCN(CCC)CC1CCc2ccc3[nH]ccc3c2C1 (stereo not given) | – | – | – | – | Ki (D(2) dopamine receptor [4]): > 1000 nM |
| CCCN(Cc1ccccc1)C1CCc2ccc3[nH]cc(C=O)c3c2C1 (stereo not given) | 115 | 992 | 33 | 90 | ED50 (Rattus norvegicus [21]): inactive; ED50 (Rattus norvegicus [22]): inactive; ED50 (Rattus norvegicus [5]): inactive; ED50 (Rattus norvegicus [23]): inactive; ED50 (Rattus norvegicus [9]): inactive; ED50 (Rattus norvegicus [10]): inactive |
| CCCNC1CCc2ccc3[nH]cc(C=O)c3c2C1 (stereo not given) | – | 227 | 27 | 60 | – |
| CCCN(CCCc1ccccc1OC)C1CCc2ccc3[nH]ccc3c2C1 (stereo not given) | 10 | 40 | 2.5 | – | Ki (D(2) dopamine receptor [4]): 4.8 nM |
| CCCN(CCc1ccccc1)C1CCc2ccc3[nH]ccc3c2C1 (stereo not given) | 18 | 249 | 7.4 | 5.5 | – |
